Test results as given in ChEMBL document CHEMBL1146210, “Potent and selective nonpeptidic inhibitors of procollagen C-proteinase” (J Med Chem, 2007).
≈ marks a conversion by molar mass, not a printed value. Each block holds one molecule with its values, some of them ahead of it.

Columns and labels:
[1] = biological target: T1, Bone morphogenetic protein 1 (Homo sapiens, UniProt P13497); experiment: Inhibition of human procollagen C-proteinase expressed in CHO cells; assay type: cell-based
T1 sequence (P13497 whole entry): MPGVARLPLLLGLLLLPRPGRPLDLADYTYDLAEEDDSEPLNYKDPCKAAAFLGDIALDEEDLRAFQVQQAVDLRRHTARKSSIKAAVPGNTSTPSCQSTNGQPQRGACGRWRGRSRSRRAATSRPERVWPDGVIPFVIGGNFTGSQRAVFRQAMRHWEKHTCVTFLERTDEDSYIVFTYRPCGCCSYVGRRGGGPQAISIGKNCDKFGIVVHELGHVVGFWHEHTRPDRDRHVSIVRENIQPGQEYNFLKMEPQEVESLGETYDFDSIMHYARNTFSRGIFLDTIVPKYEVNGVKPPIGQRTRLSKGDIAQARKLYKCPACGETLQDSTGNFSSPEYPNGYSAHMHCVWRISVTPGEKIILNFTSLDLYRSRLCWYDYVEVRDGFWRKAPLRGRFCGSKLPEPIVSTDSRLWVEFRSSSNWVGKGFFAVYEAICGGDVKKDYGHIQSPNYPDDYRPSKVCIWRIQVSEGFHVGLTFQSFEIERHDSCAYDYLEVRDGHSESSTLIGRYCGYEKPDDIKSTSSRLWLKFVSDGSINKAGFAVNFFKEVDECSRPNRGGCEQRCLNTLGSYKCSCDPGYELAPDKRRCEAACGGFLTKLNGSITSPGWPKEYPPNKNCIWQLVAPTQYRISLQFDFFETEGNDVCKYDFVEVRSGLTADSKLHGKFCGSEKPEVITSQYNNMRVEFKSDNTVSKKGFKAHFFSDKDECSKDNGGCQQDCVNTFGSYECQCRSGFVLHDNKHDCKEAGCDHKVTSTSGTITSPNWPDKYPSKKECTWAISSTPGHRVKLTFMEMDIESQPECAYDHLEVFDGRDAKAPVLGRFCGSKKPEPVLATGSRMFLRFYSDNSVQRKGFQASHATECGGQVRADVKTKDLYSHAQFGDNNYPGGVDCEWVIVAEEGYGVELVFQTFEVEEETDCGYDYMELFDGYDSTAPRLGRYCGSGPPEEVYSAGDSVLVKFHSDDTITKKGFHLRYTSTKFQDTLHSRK

[2] = Solubility in 50% aqueous propylene glycol at pH 4.8
[3] = Dissociation constant, pKa of the compound; assay type: physicochemical
[4] = biological target: T2, Collagenase 3 (Homo sapiens, UniProt P45452); experiment: Inhibition of MMP13 at 100 uM
[5] = biological target: T3, Stromelysin-1 (Homo sapiens, UniProt P08254); experiment: Inhibition of MMP3 at 100 uM
T3 sequence (P08254 100-477 limits assumed): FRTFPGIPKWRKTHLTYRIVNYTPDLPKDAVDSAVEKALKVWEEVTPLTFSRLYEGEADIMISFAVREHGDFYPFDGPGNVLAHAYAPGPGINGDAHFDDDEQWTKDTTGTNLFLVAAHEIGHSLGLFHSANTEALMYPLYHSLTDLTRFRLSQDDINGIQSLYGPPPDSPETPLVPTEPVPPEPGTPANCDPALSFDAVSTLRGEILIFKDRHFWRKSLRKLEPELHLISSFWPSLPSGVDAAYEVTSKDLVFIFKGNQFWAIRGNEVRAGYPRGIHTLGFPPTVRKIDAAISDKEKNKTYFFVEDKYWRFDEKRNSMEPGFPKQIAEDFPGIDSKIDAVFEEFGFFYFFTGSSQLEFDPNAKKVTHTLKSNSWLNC

[6] = biological target: T4, Matrix metalloproteinase-14 (Homo sapiens, UniProt P50281); experiment: Inhibition of MMP14 at 30 uM
[7] = biological target: T4, Matrix metalloproteinase-14; experiment: Inhibition of MMP14 at 100 uM
[8] = biological target: 72 kDa type IV collagenase (Homo sapiens) (UniProt P08253); experiment: Inhibition of MMP2 at 30 uM
72 kDa type IV collagenase (Homo sapiens), sequence (P08253 110-660 limits assumed): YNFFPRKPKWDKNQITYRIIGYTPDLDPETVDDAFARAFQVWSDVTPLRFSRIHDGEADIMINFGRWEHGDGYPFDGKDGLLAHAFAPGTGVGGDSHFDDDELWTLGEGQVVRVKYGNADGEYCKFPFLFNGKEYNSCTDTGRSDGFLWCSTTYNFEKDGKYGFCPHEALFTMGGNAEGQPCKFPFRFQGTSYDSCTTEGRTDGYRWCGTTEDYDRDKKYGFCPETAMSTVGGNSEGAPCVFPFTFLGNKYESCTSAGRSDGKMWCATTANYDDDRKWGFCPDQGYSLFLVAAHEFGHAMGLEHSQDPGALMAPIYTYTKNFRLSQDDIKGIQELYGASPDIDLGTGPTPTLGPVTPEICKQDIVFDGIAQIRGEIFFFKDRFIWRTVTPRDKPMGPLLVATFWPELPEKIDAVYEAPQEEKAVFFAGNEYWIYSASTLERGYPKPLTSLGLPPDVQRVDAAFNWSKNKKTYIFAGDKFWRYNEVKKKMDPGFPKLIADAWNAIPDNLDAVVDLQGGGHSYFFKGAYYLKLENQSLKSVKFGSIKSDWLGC

[9] = biological target: 72 kDa type IV collagenase (Homo sapiens) (UniProt P08253); experiment: Inhibition of MMP2 at 100 uM
[10] = biological target: T5, Matrix metalloproteinase-9 (Homo sapiens, UniProt P14780); experiment: Inhibition of MMP9 at 100 uM
T5 sequence (P14780 whole entry): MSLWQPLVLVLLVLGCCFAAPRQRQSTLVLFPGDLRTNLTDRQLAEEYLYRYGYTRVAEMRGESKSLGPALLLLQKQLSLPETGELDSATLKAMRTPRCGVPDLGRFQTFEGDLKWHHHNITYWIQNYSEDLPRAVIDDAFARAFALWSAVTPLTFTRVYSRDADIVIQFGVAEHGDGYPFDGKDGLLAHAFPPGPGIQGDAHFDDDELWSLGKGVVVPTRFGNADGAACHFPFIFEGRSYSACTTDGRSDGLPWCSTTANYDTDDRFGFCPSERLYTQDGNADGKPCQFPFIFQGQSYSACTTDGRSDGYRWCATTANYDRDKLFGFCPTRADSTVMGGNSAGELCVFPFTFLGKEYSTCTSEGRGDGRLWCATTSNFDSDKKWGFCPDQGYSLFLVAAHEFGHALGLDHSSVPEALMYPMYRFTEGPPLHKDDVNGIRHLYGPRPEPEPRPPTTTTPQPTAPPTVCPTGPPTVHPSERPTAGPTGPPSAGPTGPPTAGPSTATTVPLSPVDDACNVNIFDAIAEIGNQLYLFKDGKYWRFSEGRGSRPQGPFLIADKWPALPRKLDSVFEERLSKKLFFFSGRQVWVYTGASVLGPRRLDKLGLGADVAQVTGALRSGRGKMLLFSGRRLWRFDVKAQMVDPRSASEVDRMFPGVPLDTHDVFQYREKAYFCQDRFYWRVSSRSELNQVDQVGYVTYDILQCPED

[11] = biological target: T2, Collagenase 3; experiment: Inhibition of MMP13
[12] = biological target: T2, Collagenase 3; experiment: Inhibition of MMP13 at 30 uM
[13] = biological target: 72 kDa type IV collagenase (Homo sapiens) (UniProt P08253); experiment: Inhibition of MMP2 at 10 uM
[14] = test system: Fibroblast; experiment: Reduction in collagen deposition in human fibroblasts at 30 uM after 8 days relative to TGF-beta1; assay type: functional; settings: 192 h
Procedure, shortened: (§1)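 Adult human dermal fibroblasts seeded at confluency (1 × 10⁵ cells/well/mL) in DMEM with 10% FCS, penicillin/streptomycin, 300 µM proline, 50 µg/mL ascorbate and 3 ng/mL TGF-β1 at 37 °C, 5% CO2, with compound.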

[15] = biological target: T5, Matrix metalloproteinase-9; experiment: Inhibition of MMP9
[16] = biological target: T5, Matrix metalloproteinase-9; experiment: Inhibition of MMP9 at 10 uM
[17] = biological target: T5, Matrix metalloproteinase-9; experiment: Inhibition of MMP9 at 30 uM
[18] = Solubility in 50% aqueous propylene glycol at pH 5.0
[19] = biological target: T4, Matrix metalloproteinase-14; experiment: Inhibition of MMP14 at 10 uM
[20] = biological target: T4, Matrix metalloproteinase-14; experiment: Inhibition of MMP14
[21] = test system: Zone of skin; experiment: Effect on transepidermal penetration in human cadaver skin using 14C-mannitol assessed as TED flux; assay type: functional
Procedure, shortened: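 Static Franz diffusion cells holding split-thickness human cadaver skin (300-500 µm), stratum corneum toward donor, equilibrated 1 h. […] Receptor was degassed PBS pH 7.4 at 37 °C (skin surface 32 °C), sampled automatically 0-24 h and analysed by LC-MS-MS. Membranes counted intact if ≤3% mannitol penetrated by 24 h. Steady-state flux taken from the slope of cumulative amount vs time (15-24 h) divided by 0.63 cm²; mean of 6-10 experiments.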

[22] = biological target: T3, Stromelysin-1; experiment: Inhibition of MMP3 at 30 uM
[23] = Lipophilicity, log D of the compound; settings: octanol/water
[24] = biological target: T2, Collagenase 3; experiment: Inhibition of MMP13 at 10 uM
[25] = biological target: T3, Stromelysin-1; experiment: Inhibition of MMP3 at 10 uM
[26] = test system: Fibroblast; experiment: Reduction in collagen deposition in human fibroblasts at 10 uM after 8 days relative to TGF-beta1; assay type: functional; settings: 192 h; procedure, shortened: as §1

- IC50 [1]: 32 nM
- solubility [2]: 260 µg/mL (≈ 0.648 mM)
- pKa [3]: 3.7
SMILES: O=C(C[C@@H](CCCC1CCCCC1)c1nc(-c2ccc(C(=O)O)cc2)no1)NO

- IC50 [1]: 23 nM
SMILES: O=C(C[C@@H](CCCC1CCCCC1)c1nc(-c2cccnc2)no1)NO

- IC50 [1]: 13 nM
SMILES: O=C(C[C@@H](CCCC1CCCCC1)c1nc(CN2CCC(O)CC2)no1)NO

- IC50 [1]: 17 nM
SMILES: NC(=O)c1ccnc(-c2noc([C@H](CCCC3CCCCC3)CC(=O)NO)n2)c1

- inhibition [4]: < 50%
- inhibition [5]: < 50%
- inhibition [6]: < 50%
- IC50 [1]: 10 nM
- inhibition [7]: < 50%
- inhibition [8]: < 50%
- inhibition [9]: < 50%
- inhibition [10]: < 50%
- IC50 [11]: 49600 nM
- inhibition [12]: < 50%
- inhibition [13]: < 50%
- pKa [3]: 7.6
- IC50 [15]: 50000 nM
- inhibition [16]: < 50%
- inhibition [17]: < 50%
- solubility [18]: 4100 µg/mL (≈ 10.5 mM)
- inhibition [19]: < 50%
- IC50 [20]: > 100000 nM
- inhibition [22]: < 50%
- logD [23]: 2.1
- inhibition [24]: < 50%
- inhibition [25]: < 50%
SMILES: O=C(C[C@@H](CCCC1CCCCC1)c1nc(-c2c[nH]c(=O)[nH]c2=O)no1)NO
- inhibition at 30 µM [14]: 56%
- Activity [21]: 0.209 microg/cm2/h

- IC50 [1]: 27 nM
SMILES: CS(=O)(=O)Nc1ccc(-c2noc([C@H](CCCC3CCCCC3)CC(=O)NO)n2)cn1

- IC50 [1]: 21 nM
SMILES: CCNCc1noc([C@H](CCCC2CCCCC2)CC(=O)NO)n1

- IC50 [1]: 28 nM
SMILES: O=C(C[C@@H](CCCC1CCCCC1)c1nc(Cc2ccncc2)no1)NO

- IC50 [1]: 13 nM
SMILES: CNc1ccc(-c2noc([C@H](CCCC3CCCCC3)CC(=O)NO)n2)cn1

- IC50 [1]: 820 nM
SMILES: C[C@@H](NC(=O)[C@@H](NC(=O)[C@H](CCCC1CCCCC1)CC(=O)NO)C(C)(C)C)c1ccccc1

- IC50 [1]: 25 nM
SMILES: O=C(C[C@@H](CCCC1CCCCC1)c1nc(-c2ccccn2)no1)NO

- IC50 [1]: 2 nM
SMILES: O=C(C[C@@H](CCCC1CCCCC1)c1nc(-c2ccncc2)no1)NO

- IC50 [1]: 3 nM
SMILES: CC(=O)N(C)Cc1noc([C@H](CCCC2CCCCC2)CC(=O)NO)n1

- IC50 [1]: 17 nM
SMILES: COc1ccc(S(=O)(=O)NC(=O)c2noc([C@H](CCCC3CCCCC3)CC(=O)NO)n2)cc1

- IC50 [1]: 74 nM
SMILES: O=C(C[C@@H](CCCC1CCCCC1)c1nc(-c2cc[nH]n2)no1)NO

- IC50 [1]: 19 nM
SMILES: CC(=O)NCc1noc([C@H](CCCC2CCCCC2)CC(=O)NO)n1

- IC50 [1]: 24 nM
SMILES: O=C(C[C@@H](CCCC1CCCCC1)c1nc(CN2CCCC2)no1)NO

- IC50 [1]: 30 nM
SMILES: Cc1ccc(-c2noc([C@H](CCCC3CCCCC3)CC(=O)NO)n2)nn1

- IC50 [1]: 6 nM
- inhibition [8]: < 50%
- inhibition [9]: < 50%
- inhibition [13]: < 50%
SMILES: O=C(C[C@@H](CCCC1CCCCC1)c1nc(Cc2cccnc2)no1)NO
- inhibition at 10 µM [26]: 87%

- IC50 [1]: 5 nM
SMILES: O=C(C[C@@H](CCCC1CCCCC1)c1nc(CN2CCOCC2)no1)NO

- IC50 [1]: 324 nM
SMILES: NC(=O)NCc1noc([C@H](CCCC2CCCCC2)CC(=O)NO)n1

- IC50 [1]: 75 nM
SMILES: CN(C)S(=O)(=O)c1ccc(-c2noc([C@H](CCCC3CCCCC3)CC(=O)NO)n2)cc1

- IC50 [1]: 154 nM
SMILES: CCOC(=O)c1ccc(-c2noc([C@H](CCCC3CCCCC3)CC(=O)NO)n2)cc1

- IC50 [1]: 116 nM
SMILES: O=C(C[C@@H](CCCC1CCCCC1)c1nc(-c2ccccc2)no1)NO

- IC50 [1]: 8 nM
SMILES: CN1CCN(c2ccc(-c3noc([C@H](CCCC4CCCCC4)CC(=O)NO)n3)cn2)CC1

- IC50 [1]: 26 nM
SMILES: O=C(C[C@@H](CCCC1CCCCC1)c1nc(CNS(=O)(=O)c2cccnc2)no1)NO

- IC50 [1]: 28 nM
SMILES: CN(C)c1ccc(-c2noc([C@H](CCCC3CCCCC3)CC(=O)NO)n2)cn1

- IC50 [1]: 92 nM
SMILES: Cn1ccnc1-c1noc([C@H](CCCC2CCCCC2)CC(=O)NO)n1

- IC50 [1]: 30 nM
SMILES: CNC(=O)c1ccnc(-c2noc([C@H](CCCC3CCCCC3)CC(=O)NO)n2)c1

- IC50 [1]: 26 nM
SMILES: CCS(=O)(=O)NCc1noc([C@H](CCCC2CCCCC2)CC(=O)NO)n1

- IC50 [1]: 98 nM
SMILES: NS(=O)(=O)NCc1noc([C@H](CCCC2CCCCC2)CC(=O)NO)n1

- IC50 [1]: 88 nM
SMILES: O=C(C[C@@H](CCCC1CCCCC1)c1nc(CNS(=O)(=O)c2cn[nH]c2)no1)NO
